Most compounds without a hit are left out; they make up all but 2.7% or so of the library.
PAD4 FP inh = inhibitors of human PAD4; Q9UM07; recombinant PAD4, RCA probe fluorescence polarization; inhibition, % at 6.36 µM; 0.41% of 330,000 active;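 active = percent inhibition above a cutoff equal to the mean of all tested compounds plus 3 SD, cut at about 15% in these data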;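 also: 0% = PAD4 with RCA probe and DMSO and 100% = probe without PAD4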
Target sequence (Q9UM07 whole entry, looked up): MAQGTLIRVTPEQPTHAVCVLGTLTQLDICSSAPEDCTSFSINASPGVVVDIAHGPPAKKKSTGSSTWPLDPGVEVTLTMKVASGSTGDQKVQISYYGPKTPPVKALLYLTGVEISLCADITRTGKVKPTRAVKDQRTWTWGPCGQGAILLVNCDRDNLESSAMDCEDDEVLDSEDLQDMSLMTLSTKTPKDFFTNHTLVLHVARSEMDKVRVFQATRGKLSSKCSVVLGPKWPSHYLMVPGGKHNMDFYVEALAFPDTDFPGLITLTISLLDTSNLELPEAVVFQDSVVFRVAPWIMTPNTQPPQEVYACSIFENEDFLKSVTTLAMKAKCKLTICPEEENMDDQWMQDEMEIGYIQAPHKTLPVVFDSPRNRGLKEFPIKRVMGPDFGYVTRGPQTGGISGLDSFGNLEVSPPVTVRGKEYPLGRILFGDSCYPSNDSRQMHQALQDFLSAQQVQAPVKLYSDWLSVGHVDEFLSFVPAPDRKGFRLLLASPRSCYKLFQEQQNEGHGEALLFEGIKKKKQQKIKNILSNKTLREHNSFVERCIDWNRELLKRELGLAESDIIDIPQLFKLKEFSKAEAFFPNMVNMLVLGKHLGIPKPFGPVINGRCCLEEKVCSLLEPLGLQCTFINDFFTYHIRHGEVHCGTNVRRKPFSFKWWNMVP
PRMT1 FP inh = blocks human protein arginine methyltransferase 1; recombinant PRMT1, activity-based probe fluorescence polarization; inhibition, % at 2.79 µM; 1.3% of 370,000 active;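 active = inhibition above about 21% made by adding two undisclosed values, limit read from the data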
GSTO1 inh = GSTO1 inhibition, counter-screen for RBBP9 inhibitors; P78417; inhibition, % at 5.96 µM; recombinant GSTO1, activity-based probe fluorescence polarization; 1.1% of 300,000 active;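 active = inhibition above the campaign mean inhibition plus 3 SD, cut at about 35% in these data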;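 also: 0% = GSTO1-1 with DMSO and 100% = wells lacking GSTO1-1 enzyme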
SIAE inh = inhibitors of human sialic acid acetylesterase SIAE. inhibition, % at 9.66 µM. Q9HAT2. 0.69% of 370,000 active. SIAE FP-Rh probe binding, fluorescence polarization;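 active = inhibition above a cutoff: mean of compounds within the control limits plus 3 SD of those, cut at about 17% in these data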;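 also: 0% = plate median of compound wells and 100% = probe without SIAE protein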
RBBP9 inh = inhibitors of human serine hydrolase RBBP9 | O75884 | recombinant RBBP9, FP-Rh probe fluorescence polarization | inhibition, % at 7.94 µM | 0.2% of 220,000 active;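 active = inhibition above the campaign mean of all tested compounds plus 3 SD, cut at about 14% in these data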;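 also: plate controls were DMSO wells with RBBP9 for no effect and wells lacking RBBP9 protein for full effect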
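Test system – recombinant human RBBP9 · Input – RBBP9 2.5 µM in dispensing solution, pre-mixing · Medium – Tris buffer pH 8.0, NaCl, Pluronic · Schedule – preincubation 30 min plus labeling 45 min at 25 °C · Measured by – fluorescence polarization · Measure – % inhibition · Controls – DMSO and no-protein wells · Replicates – one well per compound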
PRMT1 inh conf = confirmation of human PRMT1 inhibitors; shares compounds with PRMT1 FP inh; recombinant His-PRMT1, activity-based probe fluorescence polarization; inhibition, % at 2.79 µM; 42% of 3,300 active;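 active = mean inhibition across replicates above the hit cutoff derived for the earlier primary screen, cut at about 22% in these data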
Starred values were filed as active, the others as inactive; · = no result shown.

SMILES | PAD4 FP inh | PRMT1 FP inh | GSTO1 inh | SIAE inh | RBBP9 inh | PRMT1 inh conf
O=C(O)C1CC(=O)N(C2CCCCC2)C1c1ccccc1 (centres undefined) | 2 | 2 | -3 | -7 | 2 | ·
COc1cccc(OCC(=O)N(C)Cc2nc(-c3cccc(C)c3)no2)c1 | -4 | 0 | -5 | -12 | · | ·
C[C@]12CC[C@@H]3c4ccc(O)cc4CC[C@H]3[C@@H]1CC[C@@H]2O | -5 | 4 | 2 | 0 | -11 | ·
OCC[C@H]1C[C@H](O)[C@@H](O)[C@@]2(CCc3ccccc3CO2)O1 | 3 | -1 | 0 | 5 | · | ·
CCCCc1ccc(NC(=O)CSc2nc(=O)n(CCN(CC)CC)c3c2CCCC3)cc1 | 3 | -1 | -12 | -4 | · | ·
O=C(CNc1ccc2ccccc2c1)N/N=C/c1ccccn1 | -4 | 4 | 5 | 15 | -7 | ·
Cc1cc(NC(=O)CSCC(=O)OCC(=O)c2cccc(Br)c2)no1 | -4 | 27* | · | -11 | · | 2
O=C(NC(=S)Nc1cc(C(F)(F)F)ccc1Cl)c1ccccc1 | -3 | -4 | 5 | 1 | -6 | ·
Cc1ccc(OCc2nnc(SCC(=O)O)n2N)cc1 | 3 | -1 | -2 | 0 | -4 | ·
N#CCc1c(C#N)c(N)nc(Nc2ccccc2)c1C#N | -2 | 40* | 7 | -3 | -12 | -1
Cc1ccc(CC2CC(=O)N(CCc3ccccc3)C2=O)cc1 (centres undefined) | -1 | 2 | 2 | -6 | -7 | ·
CCN(CC)S(=O)(=O)c1cccc(C(=O)N/N=C2\CCCC(=O)C2)c1 | -5 | 46* | 5 | 5 | -6 | -2
COc1ccccc1NC(=O)CSc1nccc(-c2ccco2)n1 | -2 | 32* | · | 8 | · | 7
Cc1c(CCOC(=O)C23CC4CC(CC(C)(C4)C2)C3)sc[n+]1Cc1ccccc1 | 6 | 0 | -9 | -3 | -8 | ·
Cc1sc2nc(COC(=O)c3c(F)cccc3F)[nH]c(=O)c2c1C | 0 | -6 | 5 | 10 | -8 | ·
COc1ccccc1-[n+]1c(C)cc(/C=C2\Sc3ccccc3N2C)cc1C | 0 | 26* | 6 | 9 | -7 | -10
COc1cccc(OC)c1C(=O)Nc1ccc(S(=O)(=O)Nc2cc(C)nc(C)n2)cc1 | 4 | 1 | 3 | 4 | 4 | ·
CSc1nc(N(CCO)CCO)c2sc3nc(-c4ccco4)c4c(c3c2n1)CCC4 | · | 37* | · | 11 | -1 | 39*
CSCCOC(=O)C1=C(C)Nc2ccc(C)cc2S1 | 4 | 34* | 5 | 8 | 1 | 17
Cc1c(NC(=O)C(C)OC(=O)c2cccc([N+](=O)[O-])c2)c(=O)n(-c2ccccc2)n1C (centres undefined) | -4 | 1 | -2 | -11 | -4 | ·
COc1ccc(C2=CSC3=C(C(=O)c4cccc(S(=O)(=O)N(C)C)c4)CCN23)cc1 | 0 | 28* | 0 | -2 | -5 | 27*
O=C(Nc1ccccc1)c1nnsc1S(=O)c1ccc(Cl)cc1 (centres undefined) | 5 | 81* | -8 | 0 | -7 | 88*
COc1ccc(S(=O)(=O)N(C(=O)C(C)C)c2ccc3oc(=O)sc3c2)cc1 | 14 | 68* | 15 | -41 | -3 | 39*
S=C(Nc1ccc(Br)cc1)OCCN1CCCC12CCC(c1ccccc1)CC2 (centres undefined) | · | 52* | · | -1 | · | 56*
Nc1nc(SCC(=O)Nc2c(Br)cc([N+](=O)[O-])cc2Br)n[nH]1 | -2 | -1 | 6 | -3 | -2 | ·
SMILES | PAD4 FP inh | PRMT1 FP inh | GSTO1 inh | SIAE inh | RBBP9 inh | PRMT1 inh conf
COc1cc(OCc2ccccc2)c2c(CCC(=O)O)cc(=O)oc2c1 | · | -4 | · | -9 | · | ·
CCOC(=O)/C=C1\Nc2ccccc2SC1=O | -6 | 1 | 4 | -3 | 1 | ·
CCOc1ccccc1NC(=O)CSc1c(C)n[nH]c1C | 4 | 25* | 1 | 1 | -6 | 21
CCn1c(=O)cc(N2CCN(c3cccc(C(F)(F)F)c3)CC2)[nH]c1=O | · | -1 | · | -8 | · | ·
CN1CCCC(OC(=O)c2ccc(S(=O)(=O)N(C)C)cc2)C1 (centres undefined) | 3 | 34* | 0 | -2 | · | -1
Oc1cc2ccccc2cc1-c1n[nH]c(=S)o1 | 0 | 26* | 14 | -4 | 7 | 36*
CCN1CC=C2C(C#N)=C(N)C(C#N)(C#N)[C@H](c3cccc(OC)c3OC)[C@H]2C1 | -1 | 37* | 6 | 1 | -5 | 10
O=C(Nc1cccc(S(=O)(=O)N2CCCC2)c1)c1ccncc1 | -4 | 5 | 1 | 5 | · | ·
CSc1ccccc1C(=O)OCC(=O)Nc1cccnc1Cl | 1 | -1 | · | 4 | · | ·
NC(=O)c1ccc2c(=O)n3c(-c4cc(Cl)c(N)c(Cl)c4)csc3nc2c1 | -4 | 6 | 8 | -9 | · | ·
O=c1c2ccc(F)cc2sn1-c1ccccc1 | · | 80* | · | 2 | · | 94*
COC(=O)c1nn2c(C(F)(F)F)cc(-c3ccc(Br)o3)nc2c1Br | 3 | 30* | 8 | -5 | -9 | 2
CCOC(=O)C1=CC[C@@H](c2ccccc2)N(S(=O)(=O)c2ccc(C)cc2)[C@H]1C#N | · | 27* | · | 4 | · | 22*
C=CCc1c(O)nc(SCC(=O)c2ccccc2)[nH]c1=O | -1 | 46* | 4 | 3 | 0 | 57*
CC(C)OC(=O)c1ccc(NCc2cc(O)ccc2O)cc1 | · | 36* | · | 11 | · | 30*
O=C(CSc1ccc(Cl)cc1)N1CCN(c2ccc([N+](=O)[O-])cc2Cl)CC1 | 6 | 28* | -2 | -2 | -7 | 0
N#Cc1c(-c2ccccc2)nc(SCC(=O)Nc2ccccc2)[nH]c1=O | 0 | 2 | -8 | -16 | -8 | ·
CCc1ccc(OCc2nnc(SCc3ccc(C(=O)O)cc3)o2)cc1 | -1 | -3 | -2 | 0 | -6 | ·

Bioassay records from PubChem.
